Data published in ChEMBL document CHEMBL1687714, “Genetic analysis of fenhexamid-resistant field isolates of the phytopathogenic fungus Botrytis cinerea” (Antimicrob Agents Chemother, 2008).
Converted amounts (≈) assume the structure as drawn. The source made the active and inactive calls. The calls are words filed in the database; no cut-off is given here.

Assays:
Type in all cases: functional, organism-based
[1] = test system: Botrytis cinerea; test: Antifungal activity against moderately to slightly fenhexamid-resistant Botrytis cinerea 365 assessed as inhibition of mycelium growth measured over 5 days; conditions: Botrytis cinerea, 365, 120 h
[2] = test system: Botrytis cinerea; test: Antifungal activity against highly fenhexamid-resistant Botrytis cinerea 1837 assessed as inhibition of mycelium growth measured over 5 days; conditions: Botrytis cinerea, 1837, 120 h
[3] = test system: Botrytis cinerea; test: Antifungal activity against highly fenhexamid-resistant Botrytis cinerea 223b assessed as inhibition of mycelium growth measured over 5 days; conditions: 120 h
[4] = test system: Botrytis cinerea; test: Antifungal activity against moderately to slightly fenhexamid-resistant Botrytis cinerea 05-ABA assessed as inhibition of mycelium growth measured over 5 days; conditions: 120 h
[5] = test system: Botrytis cinerea; test: Antifungal activity against moderately to slightly fenhexamid-resistant Botrytis cinerea 221 assessed as inhibition of mycelium growth measured over 5 days; conditions: Botrytis cinerea, 221, 120 h
[6] = test system: Botrytis cinerea; test: Antifungal activity against highly fenhexamid-resistant Botrytis cinerea 05-221 assessed as inhibition of germ tube elongation after 24 hrs; conditions: 05-221, 24 h
[7] = test system: Botrytis cinerea; test: Antifungal activity against highly fenhexamid-resistant Botrytis cinerea 05-PV Reims assessed as inhibition of mycelium growth measured over 5 days; conditions: 120 h
[8] = test system: Botrytis cinerea; test: Antifungal activity against highly fenhexamid-resistant Botrytis cinerea 214 assessed as inhibition of germ tube elongation after 24 hrs; conditions: Botrytis cinerea, 214, 24 h
[9] = test system: Botrytis cinerea; test: Antifungal activity against HydR3 deficient Botrytis cinerea 453 harboring TELerg F412I mutant at 2 ug/ml relative to wild-type
Procedure, shortened: (§1)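 In the dominance test, the recipient strains 453b and 286 were transformed with different erg27 alleles. Spores of the transformants were grown on YSS medium containing fenhexamid at different concentrations and 50 µg ml–1 hygromycin B. Parental strains were grown without hygromycin. Growth was scored after 7 days at 21°C.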

[10] = test system: Botrytis cinerea; test: Antifungal activity against highly fenhexamid-resistant Botrytis cinerea 05-221 assessed as inhibition of mycelium growth measured over 5 days; conditions: 05-221, 120 h
[11] = test system: Botrytis cinerea; test: Antifungal activity against highly fenhexamid-resistant Botrytis cinerea 506a assessed as inhibition of germ tube elongation after 24 hrs
[12] = test system: Botrytis cinerea; test: Antifungal activity against highly fenhexamid-resistant Botrytis cinerea 118 assessed as inhibition of mycelium growth measured over 5 days; conditions: Botrytis cinerea, 118, 120 h
[13] = test system: Botrytis cinerea; test: Antifungal activity against highly fenhexamid-resistant Botrytis cinerea 1837 assessed as inhibition of germ tube elongation after 24 hrs; conditions: Botrytis cinerea, 1837, 24 h
[14] = test system: Botrytis cinerea; test: Antifungal activity against moderately to slightly fenhexamid-resistant Botrytis cinerea 286 assessed as inhibition of germ tube elongation after 24 hrs; conditions: Botrytis cinerea, 286, 24 h
[15] = test system: Botrytis cinerea; test: Antifungal activity against HydR3 deficient Botrytis cinerea 453 harboring TELerg N369D mutant at 10 ug/ml relative to wild-type; procedure, shortened: as §1
[16] = test system: Botrytis cinerea; test: Antifungal activity against moderately to slightly fenhexamid-resistant Botrytis cinerea 452 assessed as inhibition of mycelium growth measured over 5 days; conditions: Botrytis cinerea, 452, 120 h
[17] = test system: Botrytis cinerea; test: Antifungal activity against moderately to slightly fenhexamid-resistant Botrytis cinerea 57 assessed as inhibition of mycelium growth measured over 5 days; conditions: Botrytis cinerea, 57, 120 h
[18] = test system: Botrytis cinerea; test: Antifungal activity against highly fenhexamid-resistant Botrytis cinerea 506a assessed as inhibition of mycelium growth measured over 5 days; conditions: 120 h
[19] = test system: Botrytis cinerea; test: Antifungal activity against highly fenhexamid-resistant Botrytis cinerea 520b assessed as inhibition of mycelium growth measured over 5 days; conditions: 120 h
[20] = test system: Botrytis cinerea; test: Antifungal activity against highly fenhexamid-resistant Botrytis cinerea MK3-1 assessed as inhibition of germ tube elongation after 24 hrs; conditions: MK3-1, 24 h
[21] = test system: Botrytis cinerea; test: Antifungal activity against highly fenhexamid-resistant Botrytis cinerea 312 assessed as inhibition of mycelium growth measured over 5 days; conditions: Botrytis cinerea, 312, 120 h
[22] = test system: Botrytis cinerea; test: Antifungal activity against highly fenhexamid-resistant Botrytis cinerea 214 assessed as inhibition of mycelium growth measured over 5 days; conditions: Botrytis cinerea, 214, 120 h
[23] = test system: Botrytis cinerea; test: Antifungal activity against fenhexamid-senistive Botrytis cinerea B05.10 assessed as inhibition of germ tube elongation after 24 hrs; conditions: B05.10, 24 h
[24] = test system: Botrytis cinerea; test: Antifungal activity against moderately to slightly fenhexamid-resistant Botrytis cinerea 286 assessed as inhibition of mycelium growth measured over 5 days; conditions: Botrytis cinerea, 286, 120 h
[25] = test system: Botrytis cinerea; test: Antifungal activity against Botrytis cinerea 1837 expressing erg27 HydR3+ alleles assessed as appearance of dense mycelium up to 20 ug/ml
Procedure, shortened: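 Spores of parental strains were spread on YSS (synthetic complete) medium containing fenhexamid at several concentrations, without hygromycin B. Growth was scored after 7 days at 21°C.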

[26] = test system: Botrytis cinerea; test: Antifungal activity against highly fenhexamid-resistant Botrytis cinerea MK3-36 assessed as inhibition of germ tube elongation after 24 hrs; conditions: MK3-36, 24 h
[27] = test system: Botrytis cinerea; test: Antifungal activity against Botrytis cinerea 286 harboring TELerg S336C mutant at 1 ug/ml relative to wild-type; procedure, shortened: as §1
[28] = test system: Botrytis cinerea; test: Antifungal activity against moderately to slightly fenhexamid-resistant Botrytis cinerea 57 assessed as inhibition of germ tube elongation after 24 hrs; conditions: Botrytis cinerea, 57, 24 h
[29] = test system: Botrytis cinerea; test: Antifungal activity against moderately to slightly fenhexamid-resistant Botrytis cinerea 454 assessed as inhibition of mycelium growth measured over 5 days; conditions: Botrytis cinerea, 454, 120 h
[30] = test system: Botrytis cinerea; test: Antifungal activity against Botrytis cinerea 286 harboring TELerg S336C mutant at 5 ug/ml relative to wild-type; procedure, shortened: as §1
[31] = test system: Botrytis cinerea; test: Antifungal activity against fenhexamid-senistive Botrytis cinerea SAS56 assessed as inhibition of germ tube elongation after 24 hrs; conditions: SAS56, 24 h
[32] = test system: Botrytis cinerea; test: Antifungal activity against Botrytis cinerea 286 harboring TELerg S336C mutant at 2 ug/ml relative to wild-type; procedure, shortened: as §1
[33] = test system: Botrytis cinerea; test: Antifungal activity against moderately to slightly fenhexamid-resistant Botrytis cinerea 221 assessed as inhibition of germ tube elongation after 24 hrs; conditions: Botrytis cinerea, 221, 24 h
[34] = test system: Botrytis cinerea; test: Antifungal activity against highly fenhexamid-resistant Botrytis cinerea 05-AVB assessed as inhibition of germ tube elongation after 24 hrs
[35] = test system: Botrytis cinerea; test: Antifungal activity against highly fenhexamid-resistant Botrytis cinerea MK5-14 assessed as inhibition of germ tube elongation after 24 hrs; conditions: MK5-14, 24 h
[36] = test system: Botrytis cinerea; test: Antifungal activity against highly fenhexamid-resistant Botrytis cinerea 440b assessed as inhibition of mycelium growth measured over 5 days; conditions: 120 h
[37] = test system: Botrytis cinerea; test: Antifungal activity against moderately to slightly fenhexamid-resistant Botrytis cinerea 365 assessed as inhibition of germ tube elongation after 24 hrs; conditions: Botrytis cinerea, 365, 24 h
[38] = test system: Botrytis cinerea; test: Antifungal activity against highly fenhexamid-resistant Botrytis cinerea 223a assessed as inhibition of mycelium growth measured over 5 days; conditions: 120 h
[39] = test system: Botrytis cinerea; test: Antifungal activity against moderately to slightly fenhexamid-resistant Botrytis cinerea 453a assessed as inhibition of mycelium growth measured over 5 days; conditions: 120 h
[40] = test system: Botrytis cinerea; test: Antifungal activity against highly fenhexamid-resistant Botrytis cinerea 506b assessed as inhibition of mycelium growth measured over 5 days; conditions: 120 h
[41] = test system: Botrytis cinerea; test: Antifungal activity against highly fenhexamid-resistant Botrytis cinerea 533 assessed as inhibition of mycelium growth measured over 5 days; conditions: Botrytis cinerea, 533, 120 h
[42] = test system: Botrytis cinerea; test: Antifungal activity against highly fenhexamid-resistant Botrytis cinerea 179 assessed as inhibition of germ tube elongation after 24 hrs; conditions: Botrytis cinerea, 179, 24 h

CC1(C(=O)Nc2ccc(O)c(Cl)c2Cl)CCCCC1 [FENHEXAMID]
EC50 [1]: 0.3 µg/mL (≈ 0.993 µM)
EC50 [2]: > 10 µg/mL
EC50 [3]: > 10 µg/mL
EC50 [4]: 0.2 µg/mL (≈ 0.662 µM)
EC50 [5]: 0.2 µg/mL (≈ 0.662 µM)
EC50 [6]: > 10 µg/mL
EC50 [7]: > 10 µg/mL
EC50 [8]: 10 µg/mL (≈ 33.1 µM)
Activity [9]: inactive
EC50 [10]: 7 µg/mL (≈ 23.2 µM)
EC50 [11]: > 10 µg/mL
EC50 [12]: > 10 µg/mL
EC50 [13]: > 10 µg/mL
EC50 [14]: 4 µg/mL (≈ 13.2 µM)
Activity [15]: inactive
EC50 [16]: 1.5 µg/mL (≈ 4.96 µM)
EC50 [17]: < 0.3 µg/mL
EC50 [18]: > 10 µg/mL
EC50 [19]: 3 µg/mL (≈ 9.93 µM)
EC50 [20]: > 5 µg/mL
EC50 [21]: > 10 µg/mL
EC50 [22]: > 10 µg/mL
EC50 [23]: < 0.1 µg/mL
EC50 [24]: 1.5 µg/mL (≈ 4.96 µM)
Activity [25]: inactive
EC50 [26]: > 5 µg/mL
Activity [27]: inactive
EC50 [28]: 2 µg/mL (≈ 6.62 µM)
EC50 [29]: < 0.3 µg/mL
Activity [30]: inactive
EC50 [31]: < 0.1 µg/mL
Activity [32]: inactive
EC50 [33]: 0.5 µg/mL (≈ 1.65 µM)
EC50 [34]: > 10 µg/mL
EC50 [35]: > 5 µg/mL
EC50 [36]: > 10 µg/mL
EC50 [37]: 2 µg/mL (≈ 6.62 µM)
EC50 [38]: > 10 µg/mL
EC50 [39]: 2 µg/mL (≈ 6.62 µM)
EC50 [40]: > 10 µg/mL
EC50 [41]: 10 µg/mL (≈ 33.1 µM)
EC50 [42]: > 10 µg/mL
